Source: PubChem (several laboratories)
In the library only some 1.9% were active in any assay of this set; here they are far more common.
RAM network inh – yeast RAM network inhibition. 190,000 compounds, 1.8% hits. S. cerevisiae dse1pr::URA3 reporter, 5-FOA growth OD615, 2 d; analog-sensitive cbk1-as2 kinase mutant strain. inhibition, % at 50 µM;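 active = inhibition above a set limit, 3 SD over mean compound inhibition, cut at about 8.4% in these data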;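 also: inhibition rescues growth on 5-FOA so higher OD means more RAM inhibition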
Dynein cargo inh – dynein cargo transport inhibition | 3617.4 mouse cells, GR-EGFP nuclear translocation imaging; test concentration mostly 20 µM; stimulated with dexamethasone, 1 µM; hits give low values | z-score, hits read low | 220,000 compounds, 0.47% hits;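 active = plate z-score of nuclear minus cytoplasmic receptor signal below a set negative limit, without overly bright fluorescence or cell loss, cut at about -3.5 in these data, passing the limit was not always enough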;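 also: z-score of nuclear minus cytoplasmic ring GR-EGFP intensity difference per well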
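Medium: Induction medium lacking tetracycline, stripped serum | Probe or stimulus: 1.0 µM final dexamethasone stimulus | Schedule: 48 h induction, then 1 h compound, then 30 min agonist, 37 °C | Signal: Automated 10x imaging of fixed Hoechst-stained cells | Evaluation: Per-cell GR-EGFP intensity, nucleus versus surrounding cytoplasmic ring, well-averaged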
p-CIP stab down – p/CIP protein destabilization; 290,000 compounds, 0.01% hits; Q05BA5; F442A p/CIP-EGFP cells, EGFP fluorescence, 16 h; decrease of EGFP signal, % at 10 µM;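 active = EGFP signal decrease of at least 30% at 10 µM or well 3 SD below plate mean, unless failing retest; inactive = the rest, including hits failing retest or dose response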
p47phox inh – blocks human p47phox regulatory protein of NADPH oxidases. p47phox/p22phox peptide binding, fluorescence polarization, 2 h. inhibition, % at 24.7 µM. 220,000 compounds, 0.53% hits. AID 1274;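 active = inhibition above about 30%, limit read from the data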
Target sequence (P14598 whole entry, looked up): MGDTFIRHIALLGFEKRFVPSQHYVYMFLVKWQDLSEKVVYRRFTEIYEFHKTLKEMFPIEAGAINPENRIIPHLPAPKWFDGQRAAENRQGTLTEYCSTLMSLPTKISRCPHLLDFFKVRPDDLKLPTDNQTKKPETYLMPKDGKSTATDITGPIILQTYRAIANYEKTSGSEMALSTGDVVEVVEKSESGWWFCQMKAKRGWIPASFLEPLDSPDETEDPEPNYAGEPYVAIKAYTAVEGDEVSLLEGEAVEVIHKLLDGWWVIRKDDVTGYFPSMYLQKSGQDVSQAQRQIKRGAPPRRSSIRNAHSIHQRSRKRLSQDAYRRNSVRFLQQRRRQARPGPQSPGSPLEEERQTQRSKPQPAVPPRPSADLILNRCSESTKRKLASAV
Large screens that a line does not name were inactive.

Cc1ccc(SCCNC(=S)Nc2ccccc2)cc1	none
CCOC(=O)CCn1c2nc(C)cc(C)c2c(=O)n1-c1ccccc1	p47phox inh 34
COc1ccc(CN(CC2CCC(C(=O)O)CC2)C(=S)Nc2ccc(C)c(Cl)c2)cc1 (stereo not drawn)	none
COc1cccc(OCCn2cc(C(C)=O)c3ccccc32)c1	none (no result: RAM network inh, Dynein cargo inh, p47phox inh)
Cc1nc2ccc(S(=O)(=O)NC(C(=O)NCc3ccco3)C(C)C)cc2s1 (stereo not drawn)	p47phox inh 121
CSc1ncccc1C(=O)OCC(=O)NCc1ccc2c(c1)OCO2	none
CCN(CC)Cc1c(C(=O)N2CCc3ccccc3C2)nc2ccc(Cl)cn12	none
COc1ccccc1/C=C/C(=O)OCC(=O)c1c(N)n(C)c(=O)n(C)c1=O	none
O=C(c1cc(COc2cccc(C(F)(F)F)c2)on1)N1CCC(Oc2cccnc2)CC1	none (no result: RAM network inh, Dynein cargo inh, p47phox inh)
N#Cc1nc(-c2ccc(OCc3ccccc3)cc2)oc1NCc1cccnc1	none
O=C1c2cccnc2C(=O)N1Cc1ccc(S(=O)(=O)N2CCN(c3ccccc3)CC2)cc1	none (no result: RAM network inh, Dynein cargo inh, p47phox inh)
COc1ccc(-c2csc(NC(=S)NC(=O)/C=C/c3ccco3)n2)cc1OC	RAM network inh 9.7
CCCN(CCC)C(=O)CSc1nc2ccccc2c(=O)n1CC1COc2ccccc2O1 (stereo not drawn)	RAM network inh 9.0
Cc1cc(NC(=O)Cc2ccccc2)ccc1NC(=O)c1cccs1	none
C/C(=N\NC(=O)c1nn(C)c(C)c1Br)c1ccc(NC(=O)c2ccc(C)s2)cc1	RAM network inh 9.2
O=C(CSc1nnc(-c2ccccn2)o1)Nc1ccccc1	none
CCOc1ccc(C(=S)N2CCN(C)CC2)cc1	none
CN(C)S(=O)(=O)c1cc(NC(=O)CSc2nn(-c3ccc(Cl)cc3)c(=S)s2)ccc1Cl	none
O=[N+]([O-])c1ccc(-c2cnc(SC(c3ccccc3)c3ccccc3)[nH]2)cc1	RAM network inh 9.5
CC(=O)Nc1cc(OC(C)=O)c2nonc2c1OC(C)=O	Dynein cargo inh -5.1 (no result: RAM network inh, p47phox inh)
O=C1C([N+](=O)[O-])=C(O)c2cccc3cccc1c23	none (no result: RAM network inh, Dynein cargo inh, p47phox inh)
CC(C)CSC1=NSC2=NC(=O)/C(=C\c3coc4ccccc4c3=O)C(=N)N12	RAM network inh 9.0
Cc1nn(-c2ccccc2)c(N2CCCC2)c1/C=N/NC(=S)Nc1ccccc1F	none
O=C(O)CCC1(c2ccccc2)NC(=O)NC1=O (stereo not drawn)	none (no result: RAM network inh)
O=C(c1ccco1)N(CCC(c1ccccc1)c1ccco1)Cc1ccccc1 (stereo not drawn)	RAM network inh 11
COc1ccc(Cc2nnc(NC(=O)Nc3ccccc3F)s2)cc1OC	none (no result: RAM network inh, Dynein cargo inh, p47phox inh)
CO/N=C/c1ccc(Oc2ccc(C)cc2)c([N+](=O)[O-])c1	none
O=C(Cc1ccc([N+](=O)[O-])cc1)Nc1ccc(Cl)cc1	p47phox inh 77
CC1CCN(C(=O)N2c3ccccc3Sc3ccccc32)CC1	none
Nc1ccc(O)c2c1C(=O)c1ccccc1C2=O	p47phox inh 54.2
COC(=O)CN1C(=S)N(c2ccc(OC)cc2)C(=O)/C1=C/c1ccc(OC)cc1	RAM network inh 11
Cc1[nH]n(-c2ccc([N+](=O)[O-])cc2)c(=O)c1N=Nc1nc2ccccc2s1	none (no result: RAM network inh, p-CIP stab down, p47phox inh)
COc1ccc(CCN(Cc2cc3cc(C)cc(C)c3nc2Cl)C(=O)C2CC2)cc1	RAM network inh 11
O=C(Nc1nccs1)C1CC=CCC1 (stereo not drawn)	none (no result: RAM network inh, Dynein cargo inh, p47phox inh)
C=C(C)CN1CCN(S(=O)(=O)c2ccc(C)c(N(C)S(=O)(=O)c3ccc(C)cc3)c2C)CC1	none
Cc1csc(CNC(=O)C2CCC(=O)N(CCc3cccc(F)c3)C2)n1 (stereo not drawn)	none (no result: RAM network inh, Dynein cargo inh, p47phox inh)
COc1cc2oc(-c3ccc(O)cc3)cc(=O)c2c(O)c1OC	p47phox inh 41.0 (no result: RAM network inh)
COC(=O)c1ccc(C(=O)OC)c(NC(=O)CSCc2ccccc2Br)c1	RAM network inh 11
CN1CCc2c(sc(NC(=O)c3cc4cc([N+](=O)[O-])ccc4s3)c2C(N)=O)C1	p47phox inh 77
Cc1ccc(-c2cc(-c3ccccc3)nc(Cl)n2)cc1	RAM network inh 9.4
CCCCn1c(CN2CCN(c3cccc(Cl)c3)CC2)nc2c1c(=O)[nH]c(=O)n2C	none
COc1cccc(NC(=O)c2cc(C(=O)Nc3cccc(OC)c3)n(C)n2)c1	RAM network inh 11
O=C(/C=C/c1ccccc1O)c1ccco1	none (no result: RAM network inh, Dynein cargo inh, p47phox inh)
COc1ccc(OC)c(-c2csc(N3CCC(c4ccccc4)CC3)n2)c1	none
O=C(CCCn1c(=S)[nH]c2cc3c(cc2c1=O)OCO3)NCc1ccccc1Cl	none (no result: RAM network inh, Dynein cargo inh, p47phox inh)
COc1ccccc1OCCn1cc(C(=O)c2ccco2)c2ccccc21	RAM network inh 8.8
CC(C)Sc1nc2c(cnn2-c2ccc(Cl)cc2)c(=O)[nH]1	none (no result: RAM network inh, Dynein cargo inh, p47phox inh)
